From ChEMBL document CHEMBL4308900, “Synthesis and identification of 2,4-bisanilinopyrimidines bearing 2,2,6,6-tetramethylpiperidine-N-oxyl as potential Aurora A inhibitors” (Bioorg Med Chem, 2019)
Calls of active or inactive are those of the source. The rule behind the calls is not given here.

Legend:
HeLa [1] = assay: Cell cycle arrest in human HeLa cells assessed as accumulation at G1 phase at 5 uM after 12 hrs by propidium iodide staining-based flow cytometric analysis (reference value: 70.68%); assay type: functional
How it was run: (§1)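 HeLa cells exposed 12 h to 1 or 5 μM compound diluted from DMSO (DMSO control), fixed, stained with propidium iodide; DNA content measured by flow cytometry and G1, S, G2/M fractions calculated from the DNA histogram.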

Homo sapiens = species: Homo sapiens; assay: Selectivity ratio of IC50 for Aurora B (unknown origin) to IC50 for Aurora A (unknown origin)
HeLa [2] = assay: Induction of apoptosis in human HeLa cells assessed as necrotic cells at 5 uM after 12 hrs by Annexin V-FITC/propidium iodide staining-based flow cytometric analysis (reference value: 5.92%); assay type: functional
HeLa [3] = assay: Cell cycle arrest in human HeLa cells assessed as accumulation at G2/M phase at 1 uM after 12 hrs by propidium iodide staining-based flow cytometric analysis (reference value: 23.57%); assay type: functional; how it was run: as §1
HeLa [4] = assay: Disruption of spindle formation in human HeLa cells assessed as shrinkage of microtubule spindles at 1 uM after 24 hrs by DAPI staining based immunofluorescence microscopic analysis; assay type: functional, cell-based
How it was run: (§2)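 HeLa cells on coverslips treated 24 h (0.1 or 1 μM; DMSO control); fixed in 4% paraformaldehyde, permeabilised in 0.1% Triton X-100 with 2% BSA, anti-α-tubulin overnight at 4 °C, FITC secondary 2 h room temperature, DAPI for DNA; confocal imaging.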

HepG2 = assay: Antiproliferative activity against human HepG2 cells after 48 hrs by MTT assay; assay type: functional; conditions: HepG2, 48 h
How it was run: (§3)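 MTT assay: cells attached 4–6 h at 37 °C, 5% CO2, then exposed 48 h to graded concentrations from DMSO stocks; 5 mg/mL MTT added for 4 h, formazan dissolved in DMSO, absorbance at 490 nm. GI50 from log plot of percent of control versus concentration; mean of three independent experiments.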

[5] = target: T1, Aurora kinase A (Homo sapiens) (UniProt O14965); assay: Inhibition of Aurora A phosphorylation at Thr288 residue in human HeLa cells after 12 hrs by Western blot analysis; assay type: cell-based
T1 sequence (whole entry): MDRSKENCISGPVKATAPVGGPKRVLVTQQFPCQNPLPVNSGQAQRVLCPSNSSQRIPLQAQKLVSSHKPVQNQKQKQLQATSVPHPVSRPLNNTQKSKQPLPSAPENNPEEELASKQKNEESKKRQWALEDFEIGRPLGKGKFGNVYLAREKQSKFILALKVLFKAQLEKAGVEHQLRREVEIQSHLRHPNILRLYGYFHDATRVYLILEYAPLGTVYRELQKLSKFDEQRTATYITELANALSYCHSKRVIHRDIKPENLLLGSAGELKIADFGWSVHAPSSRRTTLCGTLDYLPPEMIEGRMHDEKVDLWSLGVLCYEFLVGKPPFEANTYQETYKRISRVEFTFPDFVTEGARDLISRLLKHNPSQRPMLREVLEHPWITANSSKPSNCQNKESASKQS
How it was run: (§4)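 HeLa cells given 0, 1.25, 2.5 or 5.0 μM for 12 h; lysates in buffer with phosphatase and protease inhibitors, 10% SDS-PAGE western blot probed for phospho-Aurora A Thr288, phospho-Aurora B Thr232 and total Aurora A/B, β-actin loading control; band levels as mean ± SD versus control.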

HeLa [6] = assay: Induction of apoptosis in human HeLa cells assessed as upregulation of Bad protein expression up to 5 uM after 12 hrs by Western blot analysis; assay type: functional, cell-based
How it was run: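 HeLa cells treated 12 h (0.1, 1, 5 μM for apoptosis proteins); lysed in Tris pH 7.5/NP-40/SDS buffer with protease inhibitors, equal protein on 10% SDS-PAGE, PVDF, 5% BSA block, primary antibodies overnight at 4 °C, β-actin loading control; mean ± SD.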

HeLa [7] = assay: Cell cycle arrest in human HeLa cells assessed as accumulation at S phase at 5 uM after 12 hrs by propidium iodide staining-based flow cytometric analysis (reference value: 5.74%); assay type: functional; how it was run: as §1
HeLa [8] = assay: Disruption of spindle formation in human HeLa cells assessed as formation of abnormal mitotic spindles at 0.1 to 1 uM after 24 hrs by DAPI staining based immunofluorescence microscopic analysis; assay type: functional, cell-based; how it was run: as §2
Aurora kinase B = Aurora kinase B (Homo sapiens, UniProt Q96GD4); assay: Inhibition of Aurora B phosphorylation at Thr232 residue in human HeLa cells after 12 hrs by Western blot analysis; assay type: cell-based; how it was run: as §4
Chain of Aurora kinase B (Q96GD4 whole entry): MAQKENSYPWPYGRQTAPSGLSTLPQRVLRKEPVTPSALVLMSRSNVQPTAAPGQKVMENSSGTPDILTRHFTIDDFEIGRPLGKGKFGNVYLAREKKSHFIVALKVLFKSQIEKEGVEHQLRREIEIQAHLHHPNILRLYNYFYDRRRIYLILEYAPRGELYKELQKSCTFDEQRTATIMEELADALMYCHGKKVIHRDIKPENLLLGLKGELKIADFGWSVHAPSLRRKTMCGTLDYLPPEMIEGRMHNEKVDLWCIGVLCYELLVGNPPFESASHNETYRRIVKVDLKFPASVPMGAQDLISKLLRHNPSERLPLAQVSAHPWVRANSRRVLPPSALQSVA

Aurora kinase A = target: T2, Aurora kinase A (Homo sapiens, UniProt O14965); assay: Inhibition of Aurora A phosphorylation at Thr288 residue in human HeLa cells after 12 hrs by ELISA; assay type: cell-based
T2 sequence (O14965 whole entry): T1 sequence (whole entry)

[9] = target: T1, Aurora kinase A (Homo sapiens); assay: Inhibition of Aurora A phosphorylation at Thr288 residue in human HeLa cells at <10 nM after 12 hrs by ELISA; assay type: cell-based
How it was run: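 HeLa cells grown 12 h in 6-well dishes with compound diluted from DMSO at several concentrations; whole-cell lysate captured on anti-Aurora A or B antibody-coated wells, HRP-labelled detection, TMB substrate, stopped with sulphuric acid, absorbance at 450 nm.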

HeLa [10] = assay: Induction of apoptosis in human HeLa cells assessed as viable cells at 5 uM after 12 hrs by Annexin V-FITC/propidium iodide staining-based flow cytometric analysis (reference value: 91.02%); assay type: functional; conditions: read-out: Activity
LoVo = assay: Antiproliferative activity against human LoVo cells after 48 hrs by MTT assay; assay type: functional; how it was run: as §3

CC1(C)CC(NC(=O)c2ccc(Nc3ncc(F)c(Nc4ccc(C(=O)Nc5ccccc5Cl)cc4)n3)cc2)CC(C)(C)N1[O]
Activity (HeLa [1]): 39.67% | Ratio IC50 (Homo sapiens): 42 | Activity (HeLa [2]): 10.75% | Activity (HeLa [3]): 40.67% | Activity (HeLa [4]): Active | GI50 (HepG2): 1200 nM | inhibition [5]: Dose-dependent effect | Activity (HeLa [6]): Active | Activity (HeLa [7]): 0% | Activity (HeLa [8]): Active | inhibition (Aurora kinase B): Dose-dependent effect | IC50 (Aurora kinase A): 8 nM | inhibition [9]: inactive | viability at 5 µM (HeLa [10]): 67.7% | GI50 (LoVo): 7.3 µM
